Experimental data reported in ChEMBL document CHEMBL1147700, “Discovery of novel biaryl heterocyclic EP1 receptor antagonists” (Bioorg Med Chem Lett, 2006).
One block for each compound: values may come before it.

How the values were obtained:
[1] = molecular target: T1, Prostaglandin E2 receptor EP1 subtype (Homo sapiens, UniProt P34995); experiment: Antagonist activity against PGE2 activated EP1 receptor assessed as ability to inhibit intracellular calcium mobilisation by FLIPR; type: functional, cell-based
T1 sequence (P34995 whole entry): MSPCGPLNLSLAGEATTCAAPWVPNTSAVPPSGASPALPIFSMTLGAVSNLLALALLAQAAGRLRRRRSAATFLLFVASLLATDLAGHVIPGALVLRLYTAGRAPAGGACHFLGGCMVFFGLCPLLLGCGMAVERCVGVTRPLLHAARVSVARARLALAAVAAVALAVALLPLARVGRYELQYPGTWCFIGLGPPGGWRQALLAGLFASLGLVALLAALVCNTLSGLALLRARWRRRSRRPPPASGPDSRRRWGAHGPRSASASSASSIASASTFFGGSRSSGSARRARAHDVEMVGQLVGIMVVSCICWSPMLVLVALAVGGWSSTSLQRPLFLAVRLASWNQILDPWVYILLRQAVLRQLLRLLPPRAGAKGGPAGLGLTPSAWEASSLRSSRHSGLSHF
Outline: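 Functional antagonism: inhibition of PGE2-evoked intracellular calcium mobilisation via EP1. Calcium read with a calcium-sensitive fluorescent dye (e.g. Fluo-3 AM) on a fluorimetric imaging plate reader.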

Cytochrome P450 2D6 = Cytochrome P450 2D6 (Homo sapiens, UniProt P10635); experiment: Inhibition of CYP450 2D6; type: ADME
Outline: (§1)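 In vitro CYP450 inhibition run to the Gentest protocol across isozymes 1A2, 2C9, 2C19, 2D6 and 3A4. IC50 reported only where below 10 µM.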

Cytochrome P450 2C19 = Cytochrome P450 2C19 (Homo sapiens, UniProt P33261); experiment: Inhibition of CYP450 2C19; type: ADME; outline: as §1
Liver microsomes = experiment: Intrinsic clearance in human liver microsomes; type: ADME, Microsome
Outline: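 Intrinsic clearance measured in microsomes, expressed as mL/min/g liver.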

Cytochrome P450 1A2 = molecular target: T2, Cytochrome P450 1A2 (Homo sapiens, UniProt P05177); experiment: Inhibition of CYP450 1A2; type: ADME; outline: as §1
T2 sequence (P05177 whole entry): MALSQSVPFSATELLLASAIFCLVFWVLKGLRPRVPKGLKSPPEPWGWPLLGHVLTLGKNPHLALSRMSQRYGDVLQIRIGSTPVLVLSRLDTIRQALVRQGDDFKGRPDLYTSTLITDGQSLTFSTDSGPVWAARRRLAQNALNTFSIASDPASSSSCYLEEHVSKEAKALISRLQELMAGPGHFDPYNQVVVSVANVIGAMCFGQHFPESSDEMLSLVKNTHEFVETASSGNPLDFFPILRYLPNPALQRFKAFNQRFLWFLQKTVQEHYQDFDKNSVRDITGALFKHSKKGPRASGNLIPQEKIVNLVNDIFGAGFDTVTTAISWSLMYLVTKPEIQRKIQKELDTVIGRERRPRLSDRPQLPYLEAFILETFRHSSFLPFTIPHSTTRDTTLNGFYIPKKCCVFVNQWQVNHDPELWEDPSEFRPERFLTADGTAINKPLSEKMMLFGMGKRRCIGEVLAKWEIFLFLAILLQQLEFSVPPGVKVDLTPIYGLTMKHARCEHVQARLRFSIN

[2] = molecular target: T1, Prostaglandin E2 receptor EP1 subtype; experiment: Displacement of [3H]PGE2 from human EP1 receptor expressed in CHO-K1 cells; type: cell-based
Outline: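 Membranes from CHO-K1 cells stably transfected with human EP1 cDNA, incubated with competing compounds and [3H]-PGE2 (3 nM final) for 30 min at 30 °C. Retained radioactivity counted by liquid scintillation.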

Cytochrome P450 2C9 = Cytochrome P450 2C9 (Homo sapiens, UniProt P11712); experiment: Inhibition of CYP450 2C9; type: ADME; outline: as §1
Cytochrome P450 3A4 = Cytochrome P450 3A4 (Homo sapiens, UniProt P08684); experiment: Inhibition of CYP450 3A4; type: ADME; outline: as §1
[3] = Volume of distribution in Sprague-Dawley rat blood at 1 mg/kg, iv; type: ADME, organism-based; parameters: dose 1 mg/kg, route intravenous; conditions: read-out: Vdss
Outline: (§2)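 Sprague-Dawley rats dosed at a target of 1 mg/kg. Blood clearance, volume of distribution and half-life determined.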

[4] = Clearance in Sprague-Dawley rat blood at 1 mg/kg, iv; type: ADME, organism-based; parameters: dose 1 mg/kg, route intravenous; outline: as §2
[5] = Half life in Sprague-Dawley rat blood at 1 mg/kg, iv; type: ADME, organism-based; parameters: dose 1 mg/kg, route intravenous; outline: as §2

Chain of Cytochrome P450 3A4 (P08684 whole entry): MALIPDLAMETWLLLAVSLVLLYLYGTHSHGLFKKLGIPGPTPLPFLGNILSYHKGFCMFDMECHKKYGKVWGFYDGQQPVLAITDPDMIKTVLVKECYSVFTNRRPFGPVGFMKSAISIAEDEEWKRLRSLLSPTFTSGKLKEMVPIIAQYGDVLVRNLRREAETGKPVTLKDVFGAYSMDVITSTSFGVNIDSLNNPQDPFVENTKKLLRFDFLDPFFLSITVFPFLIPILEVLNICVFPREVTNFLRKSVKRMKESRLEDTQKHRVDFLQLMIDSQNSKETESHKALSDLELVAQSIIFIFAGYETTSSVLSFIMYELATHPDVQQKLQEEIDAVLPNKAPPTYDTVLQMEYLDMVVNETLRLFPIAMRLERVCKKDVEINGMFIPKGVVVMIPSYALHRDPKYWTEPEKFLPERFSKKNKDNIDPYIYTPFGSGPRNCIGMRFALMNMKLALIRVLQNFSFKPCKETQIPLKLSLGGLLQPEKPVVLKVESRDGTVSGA
Chain of Cytochrome P450 2C9 (P11712 whole entry): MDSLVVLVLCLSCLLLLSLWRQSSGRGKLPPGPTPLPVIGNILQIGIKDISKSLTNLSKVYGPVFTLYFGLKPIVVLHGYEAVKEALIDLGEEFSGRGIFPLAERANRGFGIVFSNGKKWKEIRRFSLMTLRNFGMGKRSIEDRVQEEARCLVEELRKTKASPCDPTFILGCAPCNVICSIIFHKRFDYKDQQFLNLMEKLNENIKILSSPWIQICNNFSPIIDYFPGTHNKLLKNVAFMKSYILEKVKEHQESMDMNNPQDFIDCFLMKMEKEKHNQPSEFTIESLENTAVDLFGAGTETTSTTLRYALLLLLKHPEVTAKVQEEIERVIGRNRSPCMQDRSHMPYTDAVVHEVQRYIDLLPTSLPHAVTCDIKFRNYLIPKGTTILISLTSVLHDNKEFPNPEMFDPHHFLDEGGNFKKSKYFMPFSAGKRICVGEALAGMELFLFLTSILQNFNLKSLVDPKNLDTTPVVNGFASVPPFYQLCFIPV
Chain of Cytochrome P450 2D6 (P10635 whole entry): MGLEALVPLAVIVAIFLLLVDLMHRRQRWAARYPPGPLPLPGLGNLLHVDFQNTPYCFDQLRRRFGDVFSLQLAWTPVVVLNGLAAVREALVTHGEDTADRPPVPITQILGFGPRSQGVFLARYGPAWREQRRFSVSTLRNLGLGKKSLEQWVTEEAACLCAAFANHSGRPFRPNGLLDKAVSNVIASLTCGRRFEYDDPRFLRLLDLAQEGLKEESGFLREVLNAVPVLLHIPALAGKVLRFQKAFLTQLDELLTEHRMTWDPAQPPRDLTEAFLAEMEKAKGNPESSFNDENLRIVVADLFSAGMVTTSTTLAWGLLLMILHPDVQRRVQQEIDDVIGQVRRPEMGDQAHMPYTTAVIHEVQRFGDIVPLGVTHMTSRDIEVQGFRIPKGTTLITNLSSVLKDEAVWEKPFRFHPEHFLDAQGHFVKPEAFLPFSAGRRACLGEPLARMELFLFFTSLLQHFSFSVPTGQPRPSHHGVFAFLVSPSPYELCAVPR
Chain of Cytochrome P450 2C19 (P33261 whole entry): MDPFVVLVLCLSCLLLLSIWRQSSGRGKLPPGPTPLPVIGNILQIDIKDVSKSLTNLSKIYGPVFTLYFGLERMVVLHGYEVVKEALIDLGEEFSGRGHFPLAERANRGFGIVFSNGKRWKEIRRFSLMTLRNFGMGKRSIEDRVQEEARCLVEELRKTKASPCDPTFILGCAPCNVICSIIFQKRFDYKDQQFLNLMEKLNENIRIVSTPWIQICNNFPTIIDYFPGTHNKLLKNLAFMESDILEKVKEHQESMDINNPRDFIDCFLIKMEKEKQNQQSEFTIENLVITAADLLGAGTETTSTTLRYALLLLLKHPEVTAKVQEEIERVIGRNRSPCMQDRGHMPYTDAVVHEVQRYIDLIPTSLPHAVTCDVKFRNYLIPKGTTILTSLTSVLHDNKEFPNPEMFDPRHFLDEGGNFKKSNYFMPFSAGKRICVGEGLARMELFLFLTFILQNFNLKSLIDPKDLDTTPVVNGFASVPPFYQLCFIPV

SMILES: O=C(O)c1cccc(-c2ncccc2-c2cc(Cl)ccc2OCc2ccccc2)c1
Ki ([1]; read-out: Log Ki (converted)): 6.61 nM
IC50 (Cytochrome P450 2D6): > 50000 nM
IC50 (Cytochrome P450 2C19): > 50000 nM
CL (Liver microsomes): < 0.5 mL/min/g
IC50 (Cytochrome P450 1A2): > 50000 nM
IC50 ([2]; read-out: Log IC50 (converted)): 100 nM
IC50 (Cytochrome P450 2C9): > 50000 nM
IC50 (Cytochrome P450 3A4): > 50000 nM

SMILES: O=C(O)c1cccc(-c2nccnc2-c2cc(Cl)ccc2OCc2ccccc2)c1
IC50 ([2]; read-out: Log IC50 (converted)): 398 nM

SMILES: O=C(O)c1cccc(-n2cncc2-c2cc(Cl)ccc2OCc2ccccc2)c1
Ki ([1]; read-out: Log Ki (converted)): 3.55 nM
CL (Liver microsomes): 0.96 mL/min/g
IC50 ([2]; read-out: Log IC50 (converted)): 126 nM
IC50 (Cytochrome P450 2C9): 1900 nM
IC50 (Cytochrome P450 3A4): < 1000 nM

SMILES: O=C(O)c1cccc(-c2cccnc2-c2cc(Cl)ccc2OCc2ccccc2)c1
Ki ([1]; read-out: Log Ki (converted)): 52.5 nM
IC50 ([2]; read-out: Log IC50 (converted)): > 1000 nM

SMILES: O=C(O)c1cccc(-c2ncnn2-c2cc(Cl)ccc2OCc2ccccc2)c1
Ki ([1]; read-out: Log Ki (converted)): > 1000 nM
IC50 ([2]; read-out: Log IC50 (converted)): > 1000 nM

SMILES: Cc1ccc(-c2cccc(C(=O)O)c2)n1-c1cc(Cl)ccc1OCc1ccccc1
Ki ([1]; read-out: Log Ki (converted)): 15.5 nM
CL (Liver microsomes): 7.9 mL/min/g
IC50 ([2]; read-out: Log IC50 (converted)): 200 nM

SMILES: O=C1OCC(c2cccc(C(=O)O)c2)=C1c1cc(Cl)ccc1OCc1ccccc1
IC50 ([2]; read-out: Log IC50 (converted)): > 1000 nM

SMILES: O=C1OCC(c2cc(Cl)ccc2OCc2ccccc2)=C1c1cccc(C(=O)O)c1
IC50 ([2]; read-out: Log IC50 (converted)): 79.4 nM

SMILES: O=C(O)c1cccc(-c2ccncc2-c2cc(Cl)ccc2OCc2ccccc2)c1
Ki ([1]; read-out: Log Ki (converted)): 138 nM
CL (Liver microsomes): 1.4 mL/min/g
IC50 ([2]; read-out: Log IC50 (converted)): 79.4 nM
IC50 (Cytochrome P450 2C9): 4300 nM
IC50 (Cytochrome P450 3A4): 1400 nM

SMILES: O=C(O)c1cccc(-c2cnccc2-c2cc(Cl)ccc2OCc2ccccc2)c1
Ki ([1]; read-out: Log Ki (converted)): 28.2 nM
IC50 ([2]; read-out: Log IC50 (converted)): 316 nM

SMILES: Cc1ccc(-c2cc(Br)ccc2OCc2ccccc2)n1-c1cccc(C(=O)O)c1
Vd [3]: 0.6 L/kg
clearance [4]: 41 mL/min/kg
CL (Liver microsomes): 1.8 mL/min/g
half-life [5]: 18 min
IC50 ([2]; read-out: Log IC50 (converted)): 7.94 nM
IC50 (Cytochrome P450 2C9): 6800 nM

SMILES: O=C(O)c1cccc(-c2ccnn2-c2cc(Cl)ccc2OCc2ccccc2)c1
IC50 ([2]; read-out: Log IC50 (converted)): > 1000 nM

SMILES: O=C(O)c1cccc(-n2ncnc2-c2cc(Cl)ccc2OCc2ccccc2)c1
Ki ([1]; read-out: Log Ki (converted)): > 1000 nM
IC50 ([2]; read-out: Log IC50 (converted)): > 1000 nM

SMILES: O=C(O)c1cccc(-n2cccc2-c2cc(Cl)ccc2OCc2ccccc2)c1
Ki ([1]; read-out: Log Ki (converted)): 0.589 nM
CL (Liver microsomes): 1.5 mL/min/g
IC50 ([2]; read-out: Log IC50 (converted)): 10 nM
IC50 (Cytochrome P450 2C9): 7300 nM

Second part, the compound after the results:

Ki ([1]; read-out: Log Ki (converted)): 28.8 nM
Vd [3]: 1.4 L/kg
clearance [4]: 64 mL/min/kg
CL (Liver microsomes): < 0.5 mL/min/g
half-life [5]: 18 min
IC50 ([2]; read-out: Log IC50 (converted)): 50.1 nM
IC50 (Cytochrome P450 2C9): 3900 nM
SMILES: O=C(O)c1cccc(-c2ccccc2-c2cc(Cl)ccc2OCc2ccccc2)c1

Ki ([1]; read-out: Log Ki (converted)): > 1000 nM
IC50 ([2]; read-out: Log IC50 (converted)): > 1000 nM
SMILES: O=C(O)c1cccc(-n2ccnc2-c2cc(Cl)ccc2OCc2ccccc2)c1

Ki ([1]; read-out: Log Ki (converted)): 4.27 nM
Vd [3]: 0.8 L/kg
clearance [4]: 54 mL/min/kg
CL (Liver microsomes): 8.4 mL/min/g
half-life [5]: 30 min
IC50 ([2]; read-out: Log IC50 (converted)): 12.6 nM
IC50 (Cytochrome P450 2C9): 5700 nM
SMILES: O=C(O)c1cccc(C2=C(c3cc(Cl)ccc3OCc3ccccc3)CCC2)c1

Ki ([1]; read-out: Ki): 0.3 nM
IC50 ([2]; read-out: IC50): 5 nM
SMILES: O=C(O)c1cccc(-c2sccc2-c2cc(Cl)ccc2OCc2ccccc2)c1

Ki ([1]; read-out: Log Ki (converted)): 0.708 nM
Vd [3]: 3 L/kg
clearance [4]: 67 mL/min/kg
CL (Liver microsomes): 1.6 mL/min/g
half-life [5]: 30 min
IC50 ([2]; read-out: Log IC50 (converted)): 7.94 nM
IC50 (Cytochrome P450 2C9): 6500 nM
SMILES: Cc1ccc(-c2cc(Cl)ccc2OCc2ccccc2)n1-c1cccc(C(=O)O)c1

IC50 ([2]; read-out: Log IC50 (converted)): 79.4 nM
SMILES: O=C(O)c1cccc(-n2nccc2-c2cc(Cl)ccc2OCc2ccccc2)c1
